# Published values of several laboratories.
# Target: Mitogen-activated protein kinase 10 (MAPK10, Homo sapiens, UniProt P53779)
SMILES,observed,technique,concentration,remaining binding [%]
COc1ncc2cc3ccccc3nc2c1C#N,cell-free assay,competition with immobilised ligand,5 µM,100
O=C(NCCCN1CCOCC1)c1ccc(Nc2nccc(-c3cc4ccccc4s3)n2)cc1,binding,competition with immobilised ligand,1 µM,15
C[C@@H]1CN(c2ccc3ncc(-c4ccc5[nH]nc(C6CC6)c5c4)n3n2)C[C@H](C)O1,binding,competition with immobilised ligand,50 nM,85
CN(C)c1nccc(-c2cnc3ncccn23)n1,binding,,1 µM,70
CCOCCn1cc(C(=O)Nc2ccc(-n3nc(-c4cccnc4)cc3C(F)(F)F)cn2)ccc1=O,cell-free assay,competition with immobilised ligand,1 µM,100
COc1cnc(Nc2cccc(S(N)(=O)=O)c2)nc1N1CCN(c2ccccc2)C(=O)C1,binding,competition with immobilised ligand,1 µM,63
O=C(O)[C@@H]1[C@@H](Cn2nnc3ccccc3c2=O)CC[C@H]1C(=O)c1ccc(OCCC2CCOCC2)cc1,cell-free assay,competition with immobilised ligand,1 µM,100
O=C(NCC1CCOCC1)c1n[nH]cc1NC(=O)c1c(F)cccc1F,binding,competition with immobilised ligand,1 µM,31
Cc1nc(N2CC[C@@H](O)C2)ncc1-c1cc(C(F)(F)F)cc2[nH]ncc12,binding,competition with immobilised ligand,1 µM,72
CNC(=O)[C@@H]1CC[C@@H](n2c(-c3ccc4cnccc4c3)nc3ccc(C(=O)NCc4cccc(C(N)=O)c4)cc32)C1,binding,competition with immobilised ligand,1 µM,84
CC1CCCN1c1nccc(-c2cnn3ncccc23)n1 (stereo not drawn),binding,,1 µM,79
O=C1CCc2cc(Nc3cc(OC4CCOCC4)c([N+](=O)[O-])cc3Cl)ccc2N1,cell-free assay,competition with immobilised ligand,1 µM,98
c1cnn2ncc(-c3ccnc(N4CCC45COC5)n3)c2c1,binding,,1 µM,27
COC(=O)Nc1nc2ccc(C(=O)c3ccccc3)cc2[nH]1,cell-free assay,competition with immobilised ligand,10 µM,3
O=C(c1ccc(Nc2ncc(Cl)c(-c3ccc(Cl)s3)n2)cc1)N1CCC(N2CCCC2)CC1,binding,competition with immobilised ligand,1 µM,1.1
FC(F)(F)Oc1cccc(-c2cnc3ccc(-c4ccncc4)nn23)c1,cell-free assay,competition with immobilised ligand,5 µM,65
C[C@H]1CCN(c2nccc(-c3cnn4ncccc34)n2)C1,binding,,1 µM,32
CN(C)C(=O)Cn1cc(-c2nc([C@@](C)(c3ccc(-c4cnc(N)nc4)cc3)C3CC3)no2)cn1,cell-free assay,competition with immobilised ligand,1 µM,94
COc1ccnn2ncc(-c3ccnc(N(C)C)n3)c12,binding,,1 µM,80
O=C(c1ccc(Nc2nccc(-c3cc4ccccc4s3)n2)cc1)N1CCC(N2CCCC2)CC1,binding,competition with immobilised ligand,1 µM,12
CC1=C(C#N)[C@@H](c2ccc3[nH]nc(C)c3c2)C(C#N)=C(c2ccc(Cl)cc2)N1,cell-free assay,competition with immobilised ligand,1 µM,68.8
N[C@H]1CCN(c2nccc(-c3cnn4ncccc34)n2)C1,binding,,1 µM,60
Cc1noc([C@H]2C[C@@H](c3ccc(C(F)(F)F)cc3)CN(C(=O)N3CCS(=O)(=O)C3)C2)n1,cell-free assay,competition with immobilised ligand,1 µM,88
CN(CCCC(F)(F)F)c1nccc(-c2cnn3ncccc23)n1,binding,,1 µM,97
